Reference: paper PMC8099784 (Redox Biology, 2021)
Read-outs that look alike come from different tables or passages of the source. Values belong to the molecule of their own block, whether it stands above or below them. Peptide text beside a SMILES is read from it. * marks the point of attachment. Cbz = O=C(OCc1ccccc1)*; CH2F = FC*

Experiments:
HepG2 = experiment: MTT cell viability assay, HepG2 cells; format: cell-based, human; settings: for effect of caspase inhibitors on the effects of 23 on cell viability: HepG2, pretreated 2 h (Z-VAD-FMK 10 μM, Ac-DEVD-CHO 50 μM, Z-LEHD-FMK TFA 20 μM); for effect on 23-induced cell morphological changes and cell viability: HepG2, 10 μM pretreated 1 h
In short: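 HepG2 at 5 × 10^3 cells/well, overnight, in RPMI 1640 with 10% FBS. Dose series for 24 h, or 2.5 μM for 24 h after pretreatment: MitoQ 1 μM for 1 h; Fer-1, DFO or Z-VAD-FMK 10 μM for 1 h; or Z-VAD-FMK 10 μM, Ac-DEVD-CHO 50 μM or Z-LEHD-FMK 20 μM for 2 h. MTT 4 h, DMSO, 570 nm. Morphology imaged by inverted microscopy.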

HBE = experiment: MTT cell viability assay, HBE normal lung cells; format: cell-based, human; settings: read-out: IC50 (μM) HBE
In short: (§1)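 Cells kept in RPMI 1640 with 10% FBS and penicillin/streptomycin at 37 °C, 5% CO2. Seeded at 5 × 10^3 cells/well overnight, exposed to a concentration series for the stated time. MTT (5 mg/mL) added for 4 h, crystals dissolved in DMSO, absorbance read at 570 nm. Normalized to DMSO vehicle; three independent runs; IC50 by curve fitting.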

A549 = experiment: MTT cell viability assay, A549 cells; format: cell-based; settings: Homo sapiens, A549, read-out: IC50 (μM) A549
In short: as §1

A2780 = experiment: MTT cell viability assay, A2780 cells; format: cell-based; settings: Homo sapiens, A2780, read-out: IC50 (μM) A2780
In short: as §1

7860 = experiment: MTT cell viability assay, 7860 cells; format: cell-based, human
In short: as §1

Human Prdx I = target: T1, Human Prdx I (Homo sapiens, UniProt Q06830); experiment: Peroxidase activity of recombinant Prdx I; format: biochemical; settings: Amplex Red probe, Fig. 4H
T1 sequence (Q06830 1-199): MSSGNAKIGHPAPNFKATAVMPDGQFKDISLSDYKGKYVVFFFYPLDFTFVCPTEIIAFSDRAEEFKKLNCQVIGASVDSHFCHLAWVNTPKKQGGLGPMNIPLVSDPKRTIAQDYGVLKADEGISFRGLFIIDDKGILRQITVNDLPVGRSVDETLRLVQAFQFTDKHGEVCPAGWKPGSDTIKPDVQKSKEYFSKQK
In short: (§2)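 Human Prdx I or II cloned in pET28a, expressed in E. coli BL21, purified. In 50 mM sodium phosphate pH 7.4, enzyme (30 μM solution) preincubated with compound 30 min at RT. H2O2 (10 μM solution) added for 10 min, then Amplex Red (50 μM solution) with HRP (1 U/mL solution) for 10 min. Fluorescence ex 535/em 595 nm; n = 3.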

Human Prdx II = target: T2, Human Prdx II (Homo sapiens, UniProt P32119); experiment: Peroxidase activity of recombinant Prdx II; format: biochemical; settings: Amplex Red probe, Fig. 4I
T2 sequence (P32119 1-198): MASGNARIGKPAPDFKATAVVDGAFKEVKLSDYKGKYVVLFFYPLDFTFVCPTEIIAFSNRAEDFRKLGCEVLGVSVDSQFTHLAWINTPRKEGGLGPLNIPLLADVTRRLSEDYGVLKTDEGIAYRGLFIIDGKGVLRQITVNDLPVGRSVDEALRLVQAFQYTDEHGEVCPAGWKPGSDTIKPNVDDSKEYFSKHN
In short: as §2

HepG2 cells [1] = experiment: C11-BODIPY lipid peroxidation assay, HepG2; format: cell-based, human; settings: HepG2, 10 μM pretreated 1 h, then 2.5 μM 23 for 24 h
In short: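 HepG2, 1.6 × 10^5 cells/well. Treated at 1.25, 2.5 or 5 μM for 24 h, or 2.5 μM for 0–24 h; some wells pretreated 1 h with Fer-1, DFO or Z-VAD-FMK (each 10 μM). Trypsinized cells stained in PBS with 1.5 μM C11-BODIPY, 15 min, 37 °C; FL1 flow cytometry. Mean ± SD, n = 3.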

HepG2 cells [2] = experiment: ROS detection by DCFH-DA, HepG2; format: cell-based, human; settings: then 2.5 μM 23 for 24 h
In short: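 Cells seeded at 1.6 × 10^5 per well and exposed to treatment; HepG2 variants used MitoQ 1 μM for 1 h or a caspase-inhibitor pretreatment before 2.5 μM for 24 h. Trypsinized cells incubated 30 min in PBS with 10 μM DCFH-DA. Green fluorescence read on the FL1 flow-cytometry channel.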

HepG2 cells [3] = experiment: Mitochondrial membrane potential; format: cell-based, human; settings: HepG2, 10 μM pretreated 2 h, then 2.5 μM 23 for 24 h
In short: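 Cells seeded at 1.6 × 10^5 per well and exposed to treatment. Loaded with JC-1 for 1 h at 37 °C, washed twice in PBS, then held in serum-free medium. Red/green fluorescence ratio measured by flow cytometry.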

SMILES: CC(=O)N[C@@H](CC(=O)O)C(=O)N[C@@H](CCC(=O)O)C(=O)N[C@H](C(=O)N[C@H](C=O)CC(=O)O)C(C)C [Ac-DEVD-CHO]
effect of caspase inhibitors on the effects of 23 on cell viability (HepG2; then 2.5 μM 23 for 24 h): partially reversed

IC50 (HepG2; Homo sapiens, HepG2, read-out: IC50 (μM) HepG2): 7.3 ± 0.8 µM
IC50 (A549): 8.5 ± 1 µM
IC50 (A2780): 5.4 ± 0.9 µM
peroxidase activity of recombinant Prdx I (Human Prdx I): effectively inhibited
peroxidase activity of recombinant Prdx II (Human Prdx II): effectively inhibited
SMILES: C=C1C(=O)[C@]23C[C@H]1C[C@H](OC(C)=O)[C@H]2[C@]1(C)[C@@H](OC(C)=O)C[C@H](O)C(C)(C)[C@H]1C(=O)[C@@H]3OC(C)=O [Adenanthin]
IC50 (HBE; Homo sapiens, HBE): 7.7 ± 1.1 µM
IC50 (7860; Homo sapiens, 786-0, read-out: IC50 (μM) 7860): 5.5 ± 0.6 µM

SMILES: N.N.[Cl][Pt][Cl] [Cisplatin]
IC50 (HBE; cytotoxicity, MTT, normal lung cell line, mean ± SD): 9.2 ± 1.4 µM
IC50 (HepG2; read-out: IC50 (μM) HepG2, cytotoxicity, MTT, mean ± SD): 8.5 ± 0.4 µM
IC50 (7860; read-out: IC50 (μM) 7860, cytotoxicity, MTT, mean ± SD): 13.5 ± 1.3 µM

SMILES: CC(=O)N(O)CCCCCNC(=O)CCC(=O)N(O)CCCCCNC(=O)CCC(=O)N(O)CCCCCN [DFO]
effect on 23-induced cell morphological changes and cell viability (HepG2; then 2.5 μM 23 for 24 h, MTT): markedly blocked
effect on 23-induced lipid peroxidation (HepG2 cells [1]): attenuated

SMILES: CCOC(=O)c1ccc(NC2CCCCC2)c(N)c1 [Fer-1]
effect on 23-induced cell morphological changes and cell viability (HepG2; then 2.5 μM 23 for 24 h, MTT): markedly blocked
effect on 23-induced lipid peroxidation (HepG2 cells [1]): attenuated

SMILES: COC1=C(OC)C(=O)C(CCCCCCCCCC[P+](c2ccccc2)(c2ccccc2)c2ccccc2)=C(C)C1=O [MitoQ]
effect on 23-induced cell viability inhibition (HepG2; HepG2, pretreated 1 μM 1 h, then 2.5 μM 23 for 24 h, MTT): reversed
effect on 23-induced ROS accumulation (HepG2 cells [2]; HepG2, pretreated 1 μM 1 h): reversed

SMILES: COC(=O)CC[C@H](NC(=O)[C@H](CC(C)C)NC(=O)OCc1ccccc1)C(=O)N[C@@H](Cc1cnc[nH]1)C(=O)N[C@@H](CC(=O)OC)C(=O)CF.O=C(O)C(F)(F)F [Z-LEHD-FMK TFA] (Cbz-LE(OMe)HD(OMe)-CH2F)
effect of caspase inhibitors on the effects of 23 on cell viability (HepG2; then 2.5 μM 23 for 24 h): partially reversed

SMILES: COC(=O)C[C@H](NC(=O)[C@H](C)NC(=O)[C@@H](NC(=O)OCc1ccccc1)C(C)C)C(=O)CF [Z-VAD-FMK] (Cbz-Val-Ala-Asp(OMe)-CH2F)
effect on 23-induced cell morphological changes and cell viability (HepG2; then 2.5 μM 23 for 24 h, MTT): markedly blocked
effect of caspase inhibitors on the effects of 23 on cell viability (HepG2; then 2.5 μM 23 for 24 h): partially reversed
effect on the changes in ROS caused by 23 (HepG2 cells [2]; HepG2, 10 μM pretreated 2 h): no effect
effect on the changes in MMP caused by 23 (HepG2 cells [3]): no effect
